Measured values taken from ChEMBL document CHEMBL1141257, “Solanapyrone analogues from a Hawaiian fungicolous fungus” (J Nat Prod, 2007).
In brackets after ≈: the same amount, converted by molar mass. Activity calls are given as the source filed them. The rule behind the calls is not given here.

Assays:
Candida albicans [1] = experiment: Antifungal activity against Candida albicans ATCC 14053; format: functional
Procedure, shortened: (§1)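 Standard agar disk diffusion assay with 50 μg loaded per disk. Zones were read after 4 days as clear zones of inhibition in mm. For S. aureus, the zone of reduced growth was also measured in mm.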

Staphylococcus aureus [2] = experiment: Antibacterial activity against Staphylococcus aureus ATCC 25923 at 50 ug/disk after 4 days; format: functional; conditions: for zone of inhibition at 50 µg/disc: ATCC 25923, 96 h, read-out: IZ; procedure, shortened: as §1
Escherichia coli = experiment: […] activity against Escherichia coli ATCC 25922; format: functional, organism-based; procedure, shortened: as §1
Candida albicans [3] = experiment: Antifungal activity against Candida albicans ATCC 14053 at 50 ug/disk; format: functional; conditions: read-out: IZ; procedure, shortened: as §1
Aspergillus flavus [4] = experiment: Antifungal activity against Aspergillus flavus NRRL 6541 at 200 ug/disk after 4 days; format: functional; conditions: NRRL 6541, 96 h, read-out: IZ
Procedure, shortened: (§2)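 Disk diffusion assay with 200 μg applied per disk; the diameter of the growth-inhibition zone was read in mm, and persistence of the zone was followed over 4 days.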

Aspergillus flavus [5] = experiment: Antifungal activity against Aspergillus flavus NRRL 6541; format: functional, organism-based
Procedure, shortened: (§3)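 Disk diffusion assay against the fungus with 200 μg of compound per disk; zones of inhibition were read and followed over 4 days. A further evaluation reported MIC and IC50 values, with the antifungal standard run under the same protocols.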

Staphylococcus aureus [6] = experiment: Antibacterial activity against Staphylococcus aureus ATCC 25923 assessed as zone of reduced growth at 50 ug/disk after 4 days; format: functional; conditions: ATCC 25923, 96 h, read-out: IZ; procedure, shortened: as §1
Fusarium verticillioides [7] = experiment: Antifungal activity against Fusarium verticillioides NRRL 25457; format: functional, organism-based; procedure, shortened: as §3
Fusarium verticillioides [8] = experiment: Antifungal activity against Fusarium verticillioides NRRL 25457 at 200 ug/disk after 4 days; format: functional; conditions: NRRL 25457, 96 h, read-out: IZ; procedure, shortened: as §2

In the case of COc1cc([C@@]2(C)[C@H]3[C@H](C=C[C@H]2C)CCC[C@@H]3C)oc(=O)c1CO, the Activity (Candida albicans [1]) is reported as “inactive”, the Activity (Staphylococcus aureus [2]) is reported as “inactive” and the Activity (Escherichia coli) is reported as “inactive”.
For C[C@H]1CCC[C@@H]2C=C[C@H](C)[C@@](C)(C3=CC(=O)/C(=C/N)C(=O)O3)[C@H]12, the Activity (Candida albicans [1]) was “inactive”, the Activity (Staphylococcus aureus [2]) was “inactive” and the Activity (Escherichia coli) was “inactive”.
With CCCCC[C@@H](O)[C@H]1C(=O)O[C@H](C)[C@@H](O)/C=C/C=C/C=C/C=C/C=C(\C)[C@@H](O)C[C@H](O)C[C@H](O)C[C@H](O)C[C@H](O)C[C@H](O)C[C@@H]1O [FILIPIN] the zone of inhibition at 50 µg/disc (Candida albicans [3]) was 23 mm.
With COc1cc([C@@]2(C)[C@@H]3[C@@H](C)CCC[C@@H]3C=C[C@@H]2C)oc(=O)c1C=O [SOLANAPYRONE J] the “inhibition zone (IZ)” value (Candida albicans [1]) was 19 mm, the zone of inhibition at 200 µg/disc (Aspergillus flavus [4]) was 30 mm and the MIC (Aspergillus flavus [5]; Aspergillus flavus, NRRL 6541) was 20 µg/mL (≈ 60.5 µM). For the same molecule, the IC50 (Aspergillus flavus [5]; Aspergillus flavus, NRRL 6541, read-out: IC50) was 8.6 µg/mL (≈ 26 µM), the zone of inhibition at 50 µg/disc (Staphylococcus aureus [6]) was 21 mm and the MIC (Fusarium verticillioides [7]; Fusarium verticillioides, NRRL 25457) was 24 µg/mL (≈ 72.6 µM). For the same molecule, the IC50 (Fusarium verticillioides [7]; Fusarium verticillioides, NRRL 25457, read-out: IC50) was 15 µg/mL (≈ 45.4 µM), the zone of inhibition at 50 µg/disc (Staphylococcus aureus [2]) was 17 mm and the zone of inhibition at 200 µg/disc (Fusarium verticillioides [8]) was 30 mm.
In the case of C[C@H]1CCC[C@@H]2C=C[C@H](C)[C@@](C)(C3=CC(=O)/C(=C\NCCO)C(=O)O3)[C@H]12 [SOLANAPYRONE K], the “inhibition zone (IZ)” value (Candida albicans [1]) is reported as 13 mm and the zone of inhibition at 50 µg/disc (Staphylococcus aureus [2]) is reported as 9 mm.
NYSTATIN [listing 1 of 2 here] gave an IC50 (Aspergillus flavus [5]) of 5 µg/mL and an IC50 (Fusarium verticillioides [7]) of 3 µg/mL.
NYSTATIN [listing 2 of 2 here] showed an MIC (Aspergillus flavus [5]) of 10 µg/mL and an MIC (Fusarium verticillioides [7]) of 10 µg/mL.
